Assay results pooled from the literature.
Lines come from different studies, so protocols differ.
HTR2A: 5-hydroxytryptamine receptor 2A (HTR2A, Homo sapiens, UniProt P28223)
SRD5A1: 3-oxo-5-alpha-steroid 4-dehydrogenase 1 (SRD5A1, Homo sapiens, UniProt P18405)
EDNRA: Endothelin-1 receptor (EDNRA, Homo sapiens, UniProt P25101)

Compound	target	test	system	conditions	inhibition
COc1cc2c3c(c1OC)-c1c(OC)ccc(N4CCOCC4)c1CC3N(C)CC2 (stereo not drawn)	HTR2A	ligand displacement, radioligand		10 µM	49%
NC/C(=C\F)COc1cccc(Cn2c(=S)[nH]c(=O)c3[nH]cnc32)c1	Cannabinoid receptor 1 (CNR1, Homo sapiens, UniProt P21554)	ligand displacement, radioligand		10 µM	< 50%
CC(=O)Oc1ccc(C=CC(=O)O)cc1OC(C)=O	SRD5A1	enzyme activity in cells, inhibitor	HaCaT	50 µM	12.2%
Cc1cc(O)c(-c2ccc([C@@H](C)CN(C)C)cc2)c2c1[nH]c(=O)c1sccc12	Serine/threonine-protein kinase VRK2 (VRK2, Homo sapiens, UniProt Q86Y07)	enzyme activity, inhibitor		0.1 µM	3.23%
Cc1cc(F)cc2c(CCC(=O)N[C@@H]3C(=O)NC[C@H]3O)c(-c3ccc(F)cc3)[nH]c12	EDNRA	cell-free assay		10 µM	-19%
O=C(O)/C=C/c1ccc(O)c(O)c1	SRD5A1	enzyme activity in cells, inhibitor	HaCaT	50 µM	6.07%
CCN1/C(=C/C(C)=O)Sc2ccc(F)cc21	EDNRA	ligand displacement, radioligand		10 µM	9.86%
COC(=O)C=Cc1ccc(OC(C)=O)c(OC(C)=O)c1	SRD5A1	enzyme activity in cells, inhibitor	HaCaT	50 µM	25.1%
COc1cc2c3c(c1OC)-c1c(OC)ccc(NC(C)=O)c1CC3N(C)CC2 (stereo not drawn)	HTR2A	ligand displacement, radioligand		10 µM	9%
